Compound activity deposited in PubChem BioAssay by several laboratories.
Shown are actives, neighbours in structure and some others; about 2.7% of the full set was active somewhere.
Redox H2O2 prof: compounds producing H2O2 with reducing agent – biochemical, NIH compound library profiling, artefact control for MLSCN library redox annotation, primary screen. DTT-dependent redox cycling H2O2, phenol red/HRP absorbance; 100% = 100 µM peroxide control, 0% = buffer. activation, % at 10 µM. hit rate 0.03% among 200,000;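 active = activation of at least 50% relative to the plate's high and low controls in the primary single-dose screen; inactive = activation below 50%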;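 note: compound incubated with DTT at 0.8 mM final as the reducing agent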
FLuc inh counter: firefly luciferase enzyme inhibitors, primary screen, artefact control for luciferase-based inhibitor screens, biochemical, luminescence, ATPLite; Luciferin 4-monooxygenase (Photinus pyralis), P08659; 10 min; inhibition, % at 10 µM; hit rate 1.5% among 200,000; AID 1006, 2008;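 active = inhibition above about 50% when tested at 10 µM, limit read from the data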
ABCB1 block: ABCB1 efflux pump inhibitors, primary screen, cell-based, multiplex, flow cytometry, ABCG2 counter-screen. hit rate 0.067% among 190,000. ATP-dependent translocase ABCB1 (Homo sapiens), P08183. CCRF-Adr cells, JC-1 efflux. inhibition, % at 6.6 µM; in the data active = inhibition above about 40%;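 note: 0% = vehicle and 100% = reference inhibitor; higher value means more JC-1 retained so stronger ABCB1 efflux block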
Target sequence (P08183 whole entry, looked up): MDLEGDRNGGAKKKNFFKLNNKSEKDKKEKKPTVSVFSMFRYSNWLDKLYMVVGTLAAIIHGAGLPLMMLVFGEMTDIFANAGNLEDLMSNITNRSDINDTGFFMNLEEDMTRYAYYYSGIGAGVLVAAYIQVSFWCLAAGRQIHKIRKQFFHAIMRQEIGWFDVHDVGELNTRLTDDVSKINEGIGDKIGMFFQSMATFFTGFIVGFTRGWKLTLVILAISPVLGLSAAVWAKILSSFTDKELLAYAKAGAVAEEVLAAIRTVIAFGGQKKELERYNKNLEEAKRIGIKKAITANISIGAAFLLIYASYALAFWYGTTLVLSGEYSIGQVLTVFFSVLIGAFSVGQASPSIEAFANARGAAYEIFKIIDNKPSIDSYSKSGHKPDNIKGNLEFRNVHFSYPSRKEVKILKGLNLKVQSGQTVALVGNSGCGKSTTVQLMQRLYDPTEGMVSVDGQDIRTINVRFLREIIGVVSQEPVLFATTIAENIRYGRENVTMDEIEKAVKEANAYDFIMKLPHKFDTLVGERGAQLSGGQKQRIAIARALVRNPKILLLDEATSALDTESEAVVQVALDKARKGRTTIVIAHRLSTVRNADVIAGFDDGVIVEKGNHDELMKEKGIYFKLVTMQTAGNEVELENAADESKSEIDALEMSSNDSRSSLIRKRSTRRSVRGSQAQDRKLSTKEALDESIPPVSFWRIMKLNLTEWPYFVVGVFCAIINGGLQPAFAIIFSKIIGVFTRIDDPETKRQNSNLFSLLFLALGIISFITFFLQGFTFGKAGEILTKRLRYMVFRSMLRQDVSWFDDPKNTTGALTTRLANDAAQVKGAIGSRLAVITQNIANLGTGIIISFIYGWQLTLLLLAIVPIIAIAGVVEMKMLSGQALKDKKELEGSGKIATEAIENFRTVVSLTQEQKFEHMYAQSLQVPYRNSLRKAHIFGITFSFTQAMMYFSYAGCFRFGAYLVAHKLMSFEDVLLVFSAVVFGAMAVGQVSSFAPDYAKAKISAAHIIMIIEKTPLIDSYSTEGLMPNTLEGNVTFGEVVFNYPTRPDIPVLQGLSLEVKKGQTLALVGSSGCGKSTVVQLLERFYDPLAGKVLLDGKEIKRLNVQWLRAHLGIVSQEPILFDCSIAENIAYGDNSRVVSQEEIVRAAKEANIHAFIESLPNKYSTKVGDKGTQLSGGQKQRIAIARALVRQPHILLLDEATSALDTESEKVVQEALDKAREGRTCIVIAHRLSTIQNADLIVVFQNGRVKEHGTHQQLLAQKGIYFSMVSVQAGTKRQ
ABCG2 inh: ABCG2 efflux pump inhibitors, primary screen, multiplex with ABCB1, IgMXP3 cells, flow cytometry; inhibition, % at 6.6 µM; JC-1 efflux; Broad substrate specificity ATP-binding cassette transporter ABCG2 (Homo sapiens), Q9UNQ0; hit rate 0.1% among 190,000;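 active = inhibition above 80%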;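 note: 0% = DMSO and 100% = nicardipine control wells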
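Test system: IgMXP3 (ABCG2) plus far-red-tagged CCRF-Adr (ABCB1) cells / Amount: 3 million cells/mL in well / Reagent: JC-1 transporter substrate / Timing: 10 min compound exposure, 25 °C / Signal: flow cytometry, 530 nm JC-1 signal / Read-out: percent efflux inhibition, scaled nicardipine 100% to DMSO 0% / Benchmarks: nicardipine as high control, DMSO as low control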
Measles CPE: compounds protecting cells from measles virus cytopathic effect, primary screen, measles RdRp inhibitor project, single point, MLSMR library, absorbance; Measles virus-infected cells, CPE protection; protection (pct of control), % at 4 µM; hit rate 1.5% among 140,000; in the data active = protection mostly above about 24%, no sharp cut-off; inactive = mostly below about 26%
FLuc act counter: FLuc activators, initial screening, artefact control for FLuc-dependent activation tests, biochemical, ATPlite luminescence; ATPlite luciferase biochemical, 10 min; 0 = ATP-free wells, 1 = DMSO control; 200,000 tested, under 10 active; activation factor at 10 µM; Luciferin 4-monooxygenase (Photinus pyralis), P08659;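 active = luciferase activation factor, scaled between plate controls, of at least 2 with compound at 10 µM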
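Assay system: Luciferase/luciferin detection reagent, cell-free biochemical luciferase assay / Also added: ATP substrate / Schedule: 10 min at ambient temperature / Measured by: luminescence measurement of luciferase light output / Benchmarks: low control with PBS replacing ATP, high control enzyme plus ATP without compound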
Starred values were filed as active, the others as inactive; x = no result shown.

SMILES | Redox H2O2 prof | FLuc inh counter | ABCB1 block | ABCG2 inh | Measles CPE | FLuc act counter
O=C(COC(=O)CCCNC(=O)c1ccc(Cl)cc1)NCc1ccccc1Cl | 2 | 4 | 1 | 5 | 3 | 1
CCc1cccc(NS(=O)(=O)c2ccc3c(c2)NC(=O)CC(=O)N3)c1 | -1 | -2 | 1 | 29 | x | 1
CCOc1ccc(-c2noc(=O)[nH]2)cc1 | -1 | 4 | 1 | 16 | 38* | 1
Cc1cccc(/C(N)=N/OC(=O)c2cccs2)c1 | 2 | 90* | 0 | 2 | 2 | 0.1
Nc1ccc(/C=C/C(=O)c2cccs2)cc1 | 1 | 77* | -1 | -1 | x | 0.2
COc1ccccc1OP(=O)(O)Oc1ccccc1OC | 10 | -5 | 1 | 2 | x | 1
O=C(Nc1cccc(NC(=O)c2ccc3c(c2)OCO3)c1)c1ccccc1 | 0 | 15 | 0 | 4 | x | 0.8
Cc1ccc(C(=O)NC(C)c2ccccc2)o1 (configuration not stated) | 0 | 8 | 0 | 5 | 34* | 0.9
CCOc1ccc(-c2cc(C(=O)O)c3ccccc3n2)cc1 | 0 | 95* | 0 | 3 | 15 | 0.1
COc1ccc(N2C(=O)CC(NCCNc3ccc([N+](=O)[O-])cn3)C2=O)cc1 (configuration not stated) | 0 | -5 | 3 | 22 | 3 | 1
CCSc1nnc(-c2ccc(Cl)cc2Cl)o1 | 0 | 33 | 1 | 6 | 3 | 0.7
CCOc1ccccc1C(=O)Nc1cc(OC)ccc1OC | -1 | -3 | 3 | 100* | 21 | 1
Cc1cc(NC(=O)/C=C/c2ccc(F)cc2)n(-c2nc3ccccc3[nH]2)n1 | 0 | 44 | 1 | 0 | 9 | 0.6
COC(=O)N/N=C/c1sc(N2CCCCC2)nc1-c1cccs1 | -1 | 8 | 1 | 7 | x | 0.9
CCn1c(NCc2cccs2)nc2ccccc21 | 1 | -6 | 0 | 1 | 7 | 1.1
CC(C)(C)c1ccc2c(c1)C(=O)c1ccccc1C2=O | 3 | 72* | 1 | 9 | 21 | 0.3
Cc1ccccc1Nc1nc(N)nc(CSc2nc3ccccc3c(=O)n2C)n1 | 1 | -7 | 1 | 3 | 4 | 1.1
Cc1nc2nc(-c3ccc(Cl)cc3)[nH]n2c(=O)c1C | -3 | 66* | 1 | 7 | 9 | 0.3
O=c1c2ccccc2nc2ccc(NCc3cccs3)nn12 | 0 | 59* | 1 | 17 | x | 0.4
O=C(COc1ncnc2ccccc12)c1ccc(Cl)cc1 | 1 | 80* | 0 | 3 | x | 0.2
N#CC(C(=O)NCCc1ccccc1)c1nc2ccccc2nc1N1CCCCC1 (configuration not stated) | 0 | -8 | 0 | 3 | 41* | 1.1
Cc1ccc(O)c(/C=N/NC(=O)c2[nH]ncc2Br)c1 | -1 | 74* | 0 | 2 | 18 | 0.3
Cc1cc([N+](=O)[O-])ccc1NC(=O)C(C)N1CCN(c2ccccn2)CC1 (configuration not stated) | 0 | -5 | 0 | 2 | x | 1
O=C(CN1C2=NCCCN2c2ccccc21)c1ccc([N+](=O)[O-])cc1 | 0 | -1 | 0 | 2 | x | 1
Cn1c(CO)c(-c2ccccc2)c2cc([N+](=O)[O-])ccc21 | 1 | -3 | -1 | -5 | 37* | 1
SMILES | Redox H2O2 prof | FLuc inh counter | ABCB1 block | ABCG2 inh | Measles CPE | FLuc act counter
Cc1cc(C(=O)Nc2sc3c(c2C#N)CCC(C)C3)no1 (configuration not stated) | 3 | 72* | 0 | 0 | 4 | 0.3
CCN=C1NN=C(c2ccc(C)cc2)CS1 | 0 | 64* | 0 | 0 | 5 | 0.4
O=C(Nc1ncc(S(=O)(=O)c2ccc([N+](=O)[O-])cc2)s1)c1ccc2ccccc2c1 | 0 | -8 | -1 | -12 | 19 | 1.1
COc1ccc(N2CCN(c3nc4ccccc4n3CC(=O)c3ccccc3)CC2)cc1 | -1 | -3 | 2 | 1 | 7 | 1
Cc1cccc2cc(CN(Cc3ccccc3)C(=O)c3cccc(F)c3)c(Cl)nc12 | -4 | -3 | 1 | 1 | 5 | 1
C=CCNC(=S)N(C1CCCCC1)C1CCCCC1 | 0 | -8 | 0 | 4 | x | 1.1
CCOCCn1c(COc2ccc(C)cc2)nc2ccccc21 | -1 | 26 | 0 | 4 | 29* | 0.7
Cc1ccc(-c2cc(C(=O)N3CCOCC3)c3ccccc3n2)cc1 | 0 | 41 | 1 | 4 | 7 | 0.6
Cc1nn(-c2ccccc2)c(Cl)c1/C=N/O | 0 | -3 | 1 | 8 | 5 | 1
CCOC(=O)Cn1c(S(=O)(=O)Cc2cccc(F)c2)nc(-c2ccccc2)c1-c1ccccc1 | -2 | -4 | 2 | 6 | 31* | 1
CCc1ccc(-c2cn3c(n2)SCC3)cc1 | -1 | 64* | 0 | 0 | x | 0.4
O=C(/C=C/c1cccs1)N1CCN(c2ccccc2)CC1 | 0 | 4 | 0 | 8 | x | 1
CS(=O)(=O)Nc1nnc(SCC(=O)Nc2cccc([N+](=O)[O-])c2)s1 | 0 | -6 | -1 | -3 | 37 | 1.1
O=C(Nc1nc2c(s1)CCCC2)c1cccs1 | -4 | 80* | -2 | 44 | 6 | 0.2
Cc1ccsc1C(=O)N/N=C/c1ccc2c(c1)OCO2 | 1 | 64* | 1 | 11 | 8 | 0.4
CCOC(=O)c1c(NC(=O)CSc2ncnc3[nH]ncc23)sc2c1CCC(C)C2 (configuration not stated) | 0 | -5 | 1 | 17 | x | 1.1
N/C(=N\OC(=O)c1cc(Br)ccc1Cl)c1ccccn1 | -1 | 52* | 2 | 27 | x | 0.5
O=c1c2c(nc3nc(NCc4cccc(Cl)c4)[nH]n13)CCC2 | -1 | -5 | 1 | 4 | x | 1.1
Cc1ccc(NC(=O)CSc2nnc(Cn3c(=O)sc4ccccc43)n2C)cc1Cl | -1 | 0 | 1 | 0 | 15 | 1
CCc1cc2c(N=Nc3c(O)[nH]c4ccccc34)ncnc2s1 | 2 | -4 | -1 | -9 | 5 | 1
CCOc1ccc(CCn2c(-c3ccco3)nc3ccccc3c2=O)cc1OCC | 0 | -11 | 4 | 23 | 44* | 1.1
NCc1cccc(-n2cccn2)c1 | 0 | -6 | 0 | 2 | 22 | 1.1
C/C(=N\NC(=O)c1ccc(Cl)cc1)c1cccs1 | 0 | 90* | 1 | 3 | x | 0.1
CC(C)(C)c1nc(SCC(=O)c2ccccc2)c2ccccc2n1 | -3 | -4 | 1 | 2 | x | 1
